Legend:
Hepatitis C virus = experiment: Antiviral activity against HCV1b Con1 infected in human HuH7 cells assessed as inhibition of viral RNA replication by RT-PCR analysis; format: functional, organism-based, Hepacivirus hominis; settings: isolate Con1, Huh-7
[1] = AUC (0 to 6 hrs) in Sprague-Dawley rat at 10 mg/kg, po; format: ADME, organism-based; set-up: time < 6 hr, dose 10 mg/kg, route oral; settings: plasma
[2] = Ratio of EC50 for HCV1b Con1 to plasma concentration in Sprague-Dawley rat at 10 mg/kg, po after 6 hrs
[3] = Toxicity in human HuH7 cells assessed as effect on GAPDH mRNA level; format: cell-based, Huh-7
In short: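 Run in parallel with replicon assay in Con1 replicon Huh-7 cells (0.5% DMSO, 37 °C); endogenous GAPDH mRNA quantified by TaqMan RT-PCR; highest concentration tested 10000 nM.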

[4] = system: Pregnane X receptor (Homo sapiens); experiment: Activation of PXR (unknown origin) at 10 uM by reporter gene assay
Cytochrome P450 3A4 = Cytochrome P450 3A4 (Homo sapiens, UniProt P08684); experiment: Inhibition of CYP3A4 in human liver microsomes; format: ADME
Sequence of Cytochrome P450 3A4 (P08684 whole entry): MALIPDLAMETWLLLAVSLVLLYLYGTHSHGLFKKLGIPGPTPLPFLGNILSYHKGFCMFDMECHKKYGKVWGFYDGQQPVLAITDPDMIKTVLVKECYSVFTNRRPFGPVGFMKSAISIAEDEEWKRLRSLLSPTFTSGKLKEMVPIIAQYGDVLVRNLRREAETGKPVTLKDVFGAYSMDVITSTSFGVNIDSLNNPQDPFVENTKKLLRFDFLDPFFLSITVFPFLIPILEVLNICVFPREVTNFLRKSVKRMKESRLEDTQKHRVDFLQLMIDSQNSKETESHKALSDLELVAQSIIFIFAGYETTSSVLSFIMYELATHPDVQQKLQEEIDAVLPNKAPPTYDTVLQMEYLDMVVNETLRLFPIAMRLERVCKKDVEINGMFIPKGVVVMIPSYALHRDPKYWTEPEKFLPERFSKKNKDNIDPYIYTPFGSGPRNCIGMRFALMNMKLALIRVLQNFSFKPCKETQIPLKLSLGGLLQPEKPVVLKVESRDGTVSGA

Cytochrome P450 2C9 = Cytochrome P450 2C9 (Homo sapiens, UniProt P11712); experiment: Inhibition of CYP2C9 in human liver microsomes; format: ADME
Sequence of Cytochrome P450 2C9 (P11712 whole entry): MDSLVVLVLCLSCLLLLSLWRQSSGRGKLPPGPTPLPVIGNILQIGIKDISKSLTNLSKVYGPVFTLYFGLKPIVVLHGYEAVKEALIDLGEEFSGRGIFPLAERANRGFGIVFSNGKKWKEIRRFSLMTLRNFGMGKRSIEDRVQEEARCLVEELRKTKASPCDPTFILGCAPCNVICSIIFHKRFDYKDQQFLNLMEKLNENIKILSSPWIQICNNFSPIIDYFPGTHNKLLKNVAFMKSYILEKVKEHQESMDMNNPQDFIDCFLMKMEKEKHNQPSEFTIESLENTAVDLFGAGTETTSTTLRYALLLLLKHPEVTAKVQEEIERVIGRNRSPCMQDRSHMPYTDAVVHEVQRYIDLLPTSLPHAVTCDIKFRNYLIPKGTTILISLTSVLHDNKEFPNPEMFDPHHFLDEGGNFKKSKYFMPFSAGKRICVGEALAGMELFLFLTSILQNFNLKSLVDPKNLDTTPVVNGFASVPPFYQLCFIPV

Cytochrome P450 2D6 = Cytochrome P450 2D6 (Homo sapiens, UniProt P10635); experiment: Inhibition of CYP2D6 in human liver microsomes; format: ADME
Sequence of Cytochrome P450 2D6 (P10635 whole entry): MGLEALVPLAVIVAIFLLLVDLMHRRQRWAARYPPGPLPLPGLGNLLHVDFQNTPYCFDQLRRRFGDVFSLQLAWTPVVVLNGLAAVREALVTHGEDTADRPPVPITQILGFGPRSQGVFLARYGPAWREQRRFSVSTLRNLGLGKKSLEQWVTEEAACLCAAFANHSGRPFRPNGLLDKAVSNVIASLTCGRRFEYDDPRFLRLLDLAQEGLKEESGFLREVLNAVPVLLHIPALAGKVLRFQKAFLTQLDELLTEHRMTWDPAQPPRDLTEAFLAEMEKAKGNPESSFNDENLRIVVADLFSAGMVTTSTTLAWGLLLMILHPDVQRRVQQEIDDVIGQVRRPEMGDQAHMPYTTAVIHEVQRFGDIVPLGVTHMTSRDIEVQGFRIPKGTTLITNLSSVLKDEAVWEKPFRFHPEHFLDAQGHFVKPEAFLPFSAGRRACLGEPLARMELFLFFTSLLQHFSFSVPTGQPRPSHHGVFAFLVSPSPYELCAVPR

## CCc1cc2c(cc1F)c(C#N)c(-c1ccc(S(N)(=O)=O)cn1)n2-c1ncccn1
Hepatitis C virus
  EC50: > 10000 nM

## CC(O)c1cc2c(cc1F)c(C#N)c(-c1ccc(S(=O)(=O)N[C@@H](C)C(F)(F)F)cn1)n2-c1ncccn1 (stereo partly drawn)
Hepatitis C virus
  EC50: 68 nM

## CC(O)c1cc2c(cc1F)c(C#N)c(-c1ccc(S(N)(=O)=O)cn1)n2-c1ncccn1 (stereo not drawn)
Hepatitis C virus
  EC50: > 10000 nM

## C[C@H](NS(=O)(=O)c1ccc(-c2c(C#N)c3cc(F)c(C4CC4)cc3n2-c2ncccn2)nc1)C(F)(F)F
[1]
  AUC(0-t) at 6 h: 2.04 µM·h
[2]
  Ratio: 75
Hepatitis C virus
  EC50: 6 nM
[3]
  IC50: > 10000 nM

## C[C@H](NS(=O)(=O)c1ccc(-c2c(C#N)c3cc(F)c(C4CC4)cc3n2-c2ccccn2)nc1)C(F)(F)F
Hepatitis C virus
  EC50: 16 nM
[3]
  IC50: > 10000 nM

## C[C@H](NS(=O)(=O)c1ccc(-c2c(C#N)c3cc(F)c(C4CC4)cc3n2-c2ccc(F)cn2)nc1)C(F)(F)F
[1]
  AUC(0-t) at 6 h: 1.7 µM·h
[2]
  Ratio: 20
Hepatitis C virus
  EC50: 12 nM
[3]
  IC50: > 10000 nM

## Cc1cnc(-n2c(-c3ccc(S(=O)(=O)N[C@@H](C)C(F)(F)F)cn3)c(C#N)c3cc(F)c(C)cc32)nc1
Hepatitis C virus
  EC50: 32 nM
[3]
  IC50: > 10000 nM

## Cc1cc2c(cc1F)c(C#N)c(-c1ccc(S(=O)(=O)N[C@@H](C)C(F)(F)F)cn1)n2-c1ccc(F)cn1
[1]
  AUC(0-t) at 6 h: 3.45 µM·h
[2]
  Ratio: 42
Hepatitis C virus
  EC50: 8 nM
[3]
  IC50: > 10000 nM

## Cc1ccc(-n2c(-c3ccc(S(=O)(=O)N[C@@H](C)C(F)(F)F)cn3)c(C#N)c3cc(F)c(C)cc32)nc1
Hepatitis C virus
  EC50: 25 nM
[3]
  IC50: > 10000 nM

## Cc1cc2c(cc1F)c(C#N)c(-c1ccc(S(=O)(=O)N[C@@H](C)C(F)(F)F)cn1)n2-c1ncccc1C
Hepatitis C virus
  EC50: 400 nM
[3]
  IC50: > 10000 nM

## CCc1cc2c(cc1F)c(C#N)c(-c1ccc(S(=O)(=O)N[C@@H](C)C(F)(F)F)cn1)n2-c1ccccn1
[4]
  Activity: 54%
[1]
  AUC(0-t) at 6 h: 3.85 µM·h
[2]
  Ratio: 69
Hepatitis C virus
  EC50: 5 nM
Cytochrome P450 3A4
  IC50: > 10000 nM
Cytochrome P450 2C9
  IC50: > 10000 nM
[3]
  IC50: > 10000 nM
Cytochrome P450 2D6
  IC50: > 10000 nM

## CCc1cc2c(cc1F)c(C#N)c(-c1ccc(S(=O)(=O)N[C@@H](C)C(F)(F)F)cn1)n2-c1ccncc1
[1]
  AUC(0-t) at 6 h: 6.38 µM·h
[2]
  Ratio: 47
Hepatitis C virus
  EC50: 9 nM
[3]
  IC50: > 10000 nM

## CCc1cc2c(cc1F)c(C#N)c(-c1ccc(S(=O)(=O)N[C@@H](C)C(F)(F)F)cn1)n2-c1cnccn1
[1]
  AUC(0-t) at 6 h: 0.345 µM·h
[2]
  Ratio: 14
Hepatitis C virus
  EC50: 4 nM
[3]
  IC50: > 10000 nM

## CCc1cc2c(cc1F)c(C#N)c(-c1ccc(S(=O)(=O)N[C@@H](C)C(F)(F)F)cn1)n2-c1nccs1
[1]
  AUC(0-t) at 6 h: 2.75 µM·h
[2]
  Ratio: 347
Hepatitis C virus
  EC50: 2 nM
[3]
  IC50: > 10000 nM

## CCc1cc2c(cc1F)c(C#N)c(-c1ccc(S(=O)(=O)N[C@@H](C)C(F)(F)F)cn1)n2-c1ncc(F)cn1
[4]
  Activity: 71%
[1]
  AUC(0-t) at 6 h: 8.69 µM·h
[2]
  Ratio: 136
Hepatitis C virus
  EC50: 3 nM
Cytochrome P450 3A4
  IC50: > 10000 nM
Cytochrome P450 2C9
  IC50: > 10000 nM
[3]
  IC50: > 10000 nM
Cytochrome P450 2D6
  IC50: > 10000 nM

## CCc1cc2c(cc1F)c(C#N)c(-c1ccc(S(=O)(=O)N[C@@H](C)C(F)(F)F)cn1)n2-c1ncc(C)cn1
[1]
  AUC(0-t) at 6 h: 7.24 µM·h
[2]
  Ratio: 44
Hepatitis C virus
  EC50: 23 nM
[3]
  IC50: > 10000 nM

## CCc1cc2c(cc1F)c(C#N)c(-c1ccc(S(=O)(=O)N[C@@H](C)C(F)(F)F)cn1)n2-c1ccc(F)cn1
[1]
  AUC(0-t) at 6 h: 1.79 µM·h
[2]
  Ratio: 12
Hepatitis C virus
  EC50: 13 nM
[3]
  IC50: > 10000 nM

## Cc1cc(F)c2c(C#N)c(-c3ccc(S(=O)(=O)N[C@@H](C)C(F)(F)F)cn3)n(C3CCC3)c2c1
Hepatitis C virus
  EC50: 153 nM
[3]
  IC50: > 10000 nM

## C[C@H](NS(=O)(=O)c1ccc(-c2c(C#N)c3ccc(OC(F)F)cc3n2-c2ncccn2)nc1)C(F)(F)F
[1]
  AUC(0-t) at 6 h: 20.1 µM·h
Hepatitis C virus
  EC50: 7 nM
[3]
  IC50: > 10000 nM

## Cc1ccc2c(C#N)c(-c3ccc(S(=O)(=O)N[C@@H](C)C(F)(F)F)cn3)n(-c3ncccn3)c2c1
Hepatitis C virus
  EC50: 3 nM
[3]
  IC50: > 10000 nM

## C[C@H](NS(=O)(=O)c1ccc(-c2c(C#N)c3cc(F)c(OC(F)F)cc3n2-c2ncccn2)nc1)C(F)(F)F
[1]
  AUC(0-t) at 6 h: 3.81 µM·h
Hepatitis C virus
  EC50: 16 nM
[3]
  IC50: > 10000 nM

## Cc1cc2c(cc1F)c(C#N)c(-c1ccc(S(=O)(=O)N[C@@H](C)C(F)(F)F)cn1)n2-c1ccccn1
[1]
  AUC(0-t) at 6 h: 4.52 µM·h
[2]
  Ratio: 49
Hepatitis C virus
  EC50: 18 nM
[3]
  IC50: > 10000 nM

## Cc1cc2c(cc1F)c(C#N)c(-c1ccc(S(=O)(=O)N[C@@H](C)C(F)(F)F)cn1)n2-c1cccnc1
[1]
  AUC(0-t) at 6 h: 6.39 µM·h
[2]
  Ratio: 65
Hepatitis C virus
  EC50: 11 nM
[3]
  IC50: > 10000 nM

## Cc1cc2c(cc1F)c(C#N)c(-c1ccc(S(=O)(=O)N[C@@H](C)C(F)(F)F)cn1)n2-c1ccncc1
[1]
  AUC(0-t) at 6 h: 2.6 µM·h
[2]
  Ratio: 24
Hepatitis C virus
  EC50: 11 nM
[3]
  IC50: > 10000 nM

## Cc1cc2c(cc1F)c(C#N)c(-c1ccc(S(=O)(=O)N[C@@H](C)C(F)(F)F)cn1)n2-c1cnccn1
[1]
  AUC(0-t) at 6 h: 0.885 µM·h
[2]
  Ratio: 9
Hepatitis C virus
  EC50: 9 nM
[3]
  IC50: > 10000 nM

## Cc1cc2c(cc1F)c(C#N)c(-c1ccc(S(=O)(=O)N[C@@H](C)C(F)(F)F)cn1)n2-c1cccnn1
[1]
  AUC(0-t) at 6 h: 3.26 µM·h
[2]
  Ratio: 22
Hepatitis C virus
  EC50: 13 nM
[3]
  IC50: > 10000 nM

## Cc1cc2c(cc1F)c(C#N)c(-c1ccc(S(=O)(=O)N[C@@H](C)C(F)(F)F)cn1)n2-c1nccs1
[1]
  AUC(0-t) at 6 h: 1.76 µM·h
[2]
  Ratio: 96
Hepatitis C virus
  EC50: 3 nM
[3]
  IC50: > 10000 nM

## Cc1cc2c(cc1F)c(C#N)c(-c1ccc(S(=O)(=O)N[C@@H](C)C(F)(F)F)cn1)n2-c1cscn1
[1]
  AUC(0-t) at 6 h: 10.3 µM·h
[2]
  Ratio: 35
Hepatitis C virus
  EC50: 20 nM
[3]
  IC50: > 10000 nM

## Cc1cc2c(cc1F)c(C#N)c(-c1ccc(S(=O)(=O)N[C@@H](C)C(F)(F)F)cn1)n2-c1cncs1
[1]
  AUC(0-t) at 6 h: 6.27 µM·h
[2]
  Ratio: 38
Hepatitis C virus
  EC50: 7 nM
[3]
  IC50: > 10000 nM

## Cc1cc2c(cc1F)c(C#N)c(-c1ccc(S(=O)(=O)N[C@@H](C)C(F)(F)F)cn1)n2-c1cccs1
[1]
  AUC(0-t) at 6 h: 0.48 µM·h
[2]
  Ratio: 29
Hepatitis C virus
  EC50: 2 nM
[3]
  IC50: > 10000 nM

## C[C@H](NS(=O)(=O)c1ccc(-c2c(C#N)c3cc(O)c(OC(F)F)cc3n2C2CCC2)nc1)C(F)(F)F
Hepatitis C virus
  EC50: 63 nM
[3]
  IC50: > 10000 nM

## Cc1cc2c(C#N)c(-c3ccc(S(=O)(=O)N[C@@H](C)C(F)(F)F)cn3)n(C3CCC3)c2cc1OC(F)F
Hepatitis C virus
  EC50: 108 nM
[3]
  IC50: 10000 nM

## CCc1cc2c(C#N)c(-c3ccc(S(=O)(=O)N[C@@H](C)C(F)(F)F)cn3)n(C3CCC3)c2cc1OC(F)F
Hepatitis C virus
  EC50: 1400 nM
[3]
  IC50: > 10000 nM

## C[C@H](NS(=O)(=O)c1ccc(-c2c(C#N)c3cc(F)c(C4CC4)cc3n2C2CCC2)nc1)C(F)(F)F
Hepatitis C virus
  EC50: 28 nM
[3]
  IC50: > 10000 nM

## C[C@H](NS(=O)(=O)c1ccc(-c2c(C#N)c3cc(F)c(O)cc3n2C2CCC2)nc1)C(F)(F)F
Hepatitis C virus
  EC50: 410 nM
[3]
  IC50: > 10000 nM

## C[C@H](NS(=O)(=O)c1ccc(-c2c(C#N)c3cc(F)c(Cl)cc3n2C2CCC2)nc1)C(F)(F)F
Hepatitis C virus
  EC50: 460 nM
[3]
  IC50: > 10000 nM

## COc1cc2c(cc1F)c(C#N)c(-c1ccc(S(=O)(=O)N[C@@H](C)C(F)(F)F)cn1)n2C1CCC1
Hepatitis C virus
  EC50: 74 nM
[3]
  IC50: > 10000 nM

## CSc1cc2c(cc1F)c(C#N)c(-c1ccc(S(=O)(=O)N[C@@H](C)C(F)(F)F)cn1)n2C1CCC1
Hepatitis C virus
  EC50: 35 nM
[3]
  IC50: > 10000 nM

## C[C@H](NS(=O)(=O)c1ccc(-c2c(C#N)c3c(F)cc(OC(F)F)cc3n2C2CCC2)nc1)C(F)(F)F
Hepatitis C virus
  EC50: 18 nM
[3]
  IC50: > 10000 nM
